≈ marks a conversion by molar mass, not a printed value.
Experiments:
Assay type in all cases: functional
Candida parapsilosis = experiment: Antifungal activity against Candida parapsilosis GIM 2.190 assessed as fungal growth inhibition; details: Lodderomyces parapsilosis
Summary of the method: (§1)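 Broth microdilution per NCCLS M27-A3, with fluconazole as positive control. Assay medium was RPMI 1640 buffered with MOPS. Inocula were diluted to 1–5 × 10^3 CFU mL−1 and seeded in 96-well plates. Compounds were dissolved in DMSO and serially diluted in the growth medium. MIC was the read-out.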

Candida albicans [1] = experiment: Antifungal activity against Candida albicans ATCC SC5314 assessed as fungal growth inhibition; summary of the method: as §1
Candida tropicalis = experiment: Antifungal activity against Candida tropicalis CGMCC 2.3739 assessed as fungal growth inhibition; summary of the method: as §1
Nakaseomyces glabratus = experiment: Antifungal activity against clinical isolate Candida glabrata assessed as fungal growth inhibition; summary of the method: as §1
Cryptococcus neoformans = experiment: Antifungal activity against Cryptococcus neoformans CGMCC 2.3161 assessed as fungal growth inhibition; summary of the method: as §1
Pichia kudriavzevii = experiment: Antifungal activity against Pichia kudriavzevii GIM 2.1 assessed as fungal growth inhibition; summary of the method: as §1
Candida albicans [2] = experiment: Antifungal activity against Candida albicans CPCC400616 assessed as fungal growth inhibition; summary of the method: as §1

Row | Compound | MIC (Candida parapsilosis) | MIC (Candida albicans [1]) | MIC (Candida tropicalis) | MIC (Nakaseomyces glabratus) | MIC (Cryptococcus neoformans) | MIC (Pichia kudriavzevii) | MIC (Candida albicans [2])
1 | O=C(NC(Cn1ccnc1)C(=O)c1ccccc1)c1cc(-c2ccccc2)on1 (racemic) | > 64 mg/L | 32 mg/L (≈ 82.8 µM) | > 64 mg/L | > 64 mg/L | > 64 mg/L | > 64 mg/L | 64 mg/L (≈ 166 µM)
2 | Cc1ccc(-c2ncc(C(=O)NC(Cn3ccnc3)C(=O)c3ccccc3)cn2)cc1 (racemic) | > 64 mg/L | > 64 mg/L | > 64 mg/L | > 64 mg/L | > 64 mg/L | > 64 mg/L | > 64 mg/L
3 | CC(C)c1ccc(-c2ncc(C(=O)NC(Cn3ccnc3)C(=O)c3ccccc3)cn2)cc1 (racemic) | > 64 mg/L | > 64 mg/L | > 64 mg/L | > 64 mg/L | > 64 mg/L | > 64 mg/L | > 64 mg/L
4 | O=C(NC(Cn1ccnc1)C(=O)c1ccccc1)c1ccc(-c2ccoc2)cc1 (racemic) | > 64 mg/L | 16 mg/L (≈ 41.5 µM) | > 64 mg/L | > 64 mg/L | > 64 mg/L | > 64 mg/L | > 64 mg/L
5 | O=C(NC(Cn1ccnc1)C(=O)c1ccc(Br)cc1)c1cnc(-c2cccc(F)c2)nc1 (racemic) | > 64 mg/L | 0.5 mg/L (≈ 1.01 µM) | 16 mg/L (≈ 32.4 µM) | > 64 mg/L | > 64 mg/L | > 64 mg/L | 8 mg/L (≈ 16.2 µM)
6 | COc1ccc(-c2ncc(C(=O)NC(Cn3ccnc3)C(=O)c3ccccc3)cn2)cc1 (racemic) | > 64 mg/L | > 64 mg/L | > 64 mg/L | > 64 mg/L | > 64 mg/L | > 64 mg/L | > 64 mg/L
7 | CC(C)(C)c1cccc(-c2ncc(C(=O)NC(Cn3ccnc3)C(=O)c3ccccc3)cn2)c1 (racemic) | > 64 mg/L | > 64 mg/L | > 64 mg/L | > 64 mg/L | > 64 mg/L | > 64 mg/L | > 64 mg/L
8 | O=C(NC(Cn1ccnc1)C(=O)c1ccccc1)c1cnc(-c2ccc(Cl)cc2F)nc1 (racemic) | > 64 mg/L | > 64 mg/L | > 64 mg/L | > 64 mg/L | > 64 mg/L | > 64 mg/L | > 64 mg/L
9 | O=C(NC(Cn1ccnc1)C(=O)c1ccccc1)c1cnc(-c2cccc(OC(F)(F)F)c2)nc1 (racemic) | > 64 mg/L | > 64 mg/L | > 64 mg/L | > 64 mg/L | > 64 mg/L | > 64 mg/L | > 64 mg/L
10 | O=C(NC(Cn1ccnc1)C(=O)c1ccccc1)c1cnc(-c2ccc(OC(F)(F)F)cc2)nc1 (racemic) | > 64 mg/L | > 64 mg/L | > 64 mg/L | > 64 mg/L | > 64 mg/L | > 64 mg/L | > 64 mg/L
11 | O=C(NC(Cn1ccnc1)C(=O)c1ccccc1)c1cnc(-c2cccc(F)c2)nc1 (racemic) | 16 mg/L (≈ 38.5 µM) | 2 mg/L (≈ 4.81 µM) | 4 mg/L (≈ 9.63 µM) | 32 mg/L (≈ 77 µM) | 32 mg/L (≈ 77 µM) | 32 mg/L (≈ 77 µM) | 8 mg/L (≈ 19.3 µM)
12 | CC(C)c1cccc(-c2ncc(C(=O)NC(Cn3ccnc3)C(=O)c3ccccc3)cn2)c1 (racemic) | > 64 mg/L | > 64 mg/L | > 64 mg/L | > 64 mg/L | > 64 mg/L | > 64 mg/L | > 64 mg/L
13 | O=C(NC(Cn1ccnc1)C(=O)c1ccc(I)cc1)c1cnc(-c2cccc(F)c2)nc1 (racemic) | > 64 mg/L | 1 mg/L (≈ 1.85 µM) | > 64 mg/L | > 64 mg/L | > 64 mg/L | > 64 mg/L | 32 mg/L (≈ 59.1 µM)
14 | O=C(NC(Cn1ccnc1)C(=O)c1ccc(F)cc1)c1cnc(-c2cccc(F)c2)nc1 (racemic) | > 64 mg/L | 16 mg/L (≈ 36.9 µM) | > 64 mg/L | > 64 mg/L | > 64 mg/L | > 64 mg/L | > 64 mg/L
15 | O=C(NC(Cn1ccnc1)C(=O)c1ccccc1)c1cnc(-c2cccc(Cl)c2)nc1 (racemic) | > 64 mg/L | > 64 mg/L | > 64 mg/L | > 64 mg/L | > 64 mg/L | > 64 mg/L | > 64 mg/L
16 | O=C(NC(Cn1ccnc1)C(=O)c1ccccc1)c1ccc(-c2cccnc2)cc1 (racemic) | > 64 mg/L | 8 mg/L (≈ 20.2 µM) | > 64 mg/L | > 64 mg/L | > 64 mg/L | > 64 mg/L | 32 mg/L (≈ 80.7 µM)
17 | OC(Cn1cncn1)(Cn1cncn1)c1ccc(F)cc1F [FLUCONAZOLE] | 2 mg/L (≈ 6.53 µM) | 0.5 mg/L (≈ 1.63 µM) | 0.5 mg/L (≈ 1.63 µM) | 4 mg/L (≈ 13.1 µM) | 4 mg/L (≈ 13.1 µM) | 8 mg/L (≈ 26.1 µM) | 1 mg/L (≈ 3.27 µM)

— ChEMBL document CHEMBL5376019, “Design, synthesis and evaluation of 2-phenylpyrimidine derivatives as novel antifungal agents targeting CYP51” (RSC Med Chem, 2024)
